Screening results (PubChem BioAssay)
MOR-DOR ag: agonists of OPRM1-OPRD1 heterodimerization, primary screen, cell-based, luminescence | Mu-type opioid receptor (Homo sapiens) + Delta-type opioid receptor (Homo sapiens), … | cells | activation, % at 9.3 µM | hit rate 0.3% among 340,000
HTR5A ag ctr: HTR5A agonists in luminescence cell assay, primary screen, counter-screen for OPRM1-OPRD1 heterodimer agonist project, full-deck HTS | cell-based | 5-hydroxytryptamine receptor 5A (Homo sapiens), P47898 | activation, % at 9.3 µM | hit rate 0.61% among 340,000; in the data active means activation mostly above about 9.5%, no sharp cut-off; inactive means mostly below about 7.6%
DAGLB inh: DAGLB lipase inhibitors, primary screen, biochemical, fluorescence, HTS; HEK293T DAGLB membrane lysate, EnzChek fluorogenic substrate; inhibition, % at 5.17 µM; hit rate 0.059% among 340,000; AID 504411, 2011; in the data active means inhibition above about 34%
MOR-DOR inv ag: inverse agonists of MOR-DOR heterodimerization, primary screen, cell-based, luminescence; hit rate 0.21% among 340,000; cell-based MOR-DOR heterodimer luminescence, inverse agonism; inhibition, % at 9.3 µM; in the data active means inhibition above about 22%, passing the limit was not always enough
Arrestin-AP2 inh: inhibitors of beta-arrestin/AP2 binding, primary screen, biochemical, GPCR trafficking, flow cytometry. FITC-arrestin peptide / GST-AP2 beads; AP2 beta2 appendage carries R879A mutation. beta-arrestin 1 C-terminal peptide binding to AP2 beta2-adaptin appendage (human). inhibition, % at 10 µM. hit rate 0.31% among 340,000;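 active means inhibition above a set limit, near 3 SD of compounds lacking own fluorescence, cut at about 54% in these data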
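Material – AP2 appendage R879A on GSH beads · Buffer or medium – PBS with 0.05% Tween 20 and 0.1% BSA · Probe or stimulus – fluorescein-tagged arrestin peptide at 50 nM final · Incubation – compound with beads 12 min RT, then probe 1 h RT · Detection – high-throughput flow cytometry of beads, ex 488, em 535 nm · Evaluation – percent response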
HTR5A inv ag: HTR5A inverse agonists in luminescence cell assay, primary screen, counter-screen for OPRM1-OPRD1 heterodimer inverse agonist project, full-deck HTS | 5-hydroxytryptamine receptor 5A (Homo sapiens), P47898 | HTR5A cell line, inverse agonism | inhibition, % at 9.3 µM | hit rate 0.083% among 340,000; in the data active means inhibition mostly above about 23%, no sharp cut-off; inactive means mostly below about 18%
MOR-DOR ag conf: agonists of MOR-DOR heterodimerization, confirmation, cell-based, luminescence. hit rate 45% among 830. shares compounds with MOR-DOR ag. AID 504904, 2011. activation, % at 9.3 µM. cells, luminescence complementation
HTR5A ag ctr2: HTR5A agonists in cells, counter-screen for OPRM1-OPRD1 heterodimer agonist project, cell-based, luminescence. HTR5A agonist counterscreen. activation, % at 9.3 µM. shares compounds with MOR-DOR ag. AID 504905, 2011. hit rate 8% among 830; in the data active means activation above about 17%
Large screens that a line does not name were inactive (follow-up assays come after a bar, where shown); ! = not active in a repeat. Rows were chosen to be rich in hits. Some 1.4% of all compounds tested hit in one or more screens of this group. Unless noted, no stated cut-off is given here; in the data, active means activation above about 18%; inactive means the rest.

COCCCN1C(=O)C(CC(=O)NC(c2ccccc2)c2ccccc2)CC(C(=O)N2CCOCC2)=C1C (stereo unspecified)	none (no result: MOR-DOR ag, HTR5A ag ctr, MOR-DOR inv ag, Arrestin-AP2 inh, HTR5A inv ag)
CCC(C)NS(=O)(=O)c1ccc(NC(=O)c2cccs2)cc1 (stereo unspecified)	none
COc1cc(C(=O)Nc2ccc(C)cc2)c2ccccc2n1	none
Brc1ccc(NC2=Nc3ccccc3CC2)cc1	MOR-DOR ag 26 | MOR-DOR ag conf 230 | HTR5A ag ctr2 inactive
Cc1cc(NC(=O)CSc2ccc(-c3nc4cc(C)c(C)cc4[nH]3)cn2)no1	MOR-DOR ag 20 | MOR-DOR ag conf inactive | HTR5A ag ctr2 inactive
Nc1ccn(C2OC(COC(=O)C34CC5CC(CC(C5)C3)C4)C(O)C2O)c(=O)n1 (stereo unspecified)	none
COC(=O)c1ccccc1NC(=O)CSc1nc2ccsc2c(=O)n1CCCCC(=O)O	none (no result: MOR-DOR ag, HTR5A ag ctr, MOR-DOR inv ag, Arrestin-AP2 inh, HTR5A inv ag)
CCOC(=O)C1(CCc2ccccc2)CCN(Cc2c(O)cccc2OC)CC1	MOR-DOR ag 292 | MOR-DOR ag conf inactive | HTR5A ag ctr2 inactive
COc1ccc(/C=C/C(=O)NC(=S)NCCc2ccc(OC)c(OC)c2)cc1	MOR-DOR ag 30 | MOR-DOR ag conf 55 | HTR5A ag ctr2 inactive
CN(C)C(CNC(=O)C1CC(=O)N(Cc2ccccc2)C1)c1ccccc1 (stereo unspecified)	MOR-DOR ag 46 | MOR-DOR ag conf 59 | HTR5A ag ctr2 inactive
Cc1c(C(=O)NCC(c2ccco2)N(C)C)oc2c(Cl)cccc12 (stereo unspecified)	MOR-DOR ag 32 | MOR-DOR ag conf 20 | HTR5A ag ctr2 30
Cc1c(C(=O)N(Cc2cccs2)C2CCS(=O)(=O)C2)oc2ccccc12 (stereo unspecified)	MOR-DOR ag 27 | MOR-DOR ag conf inactive | HTR5A ag ctr2 inactive
CC(C)C[C@@H](CN1CCCC1CN1C(=S)NC[C@@H]1Cc1ccc(O)cc1)N1C[C@H](Cc2ccc(O)cc2)N(CCc2ccccc2)C1=S (stereo partly specified)	none
CCOC(=O)Cc1csc(NC(=O)c2c(O)c3c(n(CC(C)C)c2=O)CCCC3)n1	none
Cc1ccc(C(=O)c2c(C)oc3c2C(=O)C(=O)c2ccccc2-3)cc1	MOR-DOR ag 34, HTR5A ag ctr 14 | MOR-DOR ag conf inactive | HTR5A ag ctr2 inactive
O=C(CSc1cccc[n+]1[O-])c1ccccc1Br	none
O=C(NCCc1cccc(Cl)c1)c1ccc(OC2CCN(Cc3ccccn3)CC2)cc1	MOR-DOR ag 65 | MOR-DOR ag conf inactive | HTR5A ag ctr2 inactive
CNC[C@@H]1Oc2cc(Br)ccc2S(=O)(=O)N([C@@H](C)CO)C[C@@H]1C	none (no result: MOR-DOR ag, HTR5A ag ctr, MOR-DOR inv ag, Arrestin-AP2 inh, HTR5A inv ag)
CN(C)C(CNC(=O)C1CCN(C(=O)/C=C/c2ccccc2)CC1)c1ccccc1 (stereo unspecified)	MOR-DOR ag 20 | MOR-DOR ag conf inactive | HTR5A ag ctr2 inactive
Cc1sc(NC(=O)CSc2nnc3scc(-c4ccccc4)n23)c(C#N)c1C	MOR-DOR ag 19 | MOR-DOR ag conf inactive | HTR5A ag ctr2 inactive
COC(=O)c1[nH]c2ccc(F)cc2c1NC(=O)Nc1ccc(OC)cc1	MOR-DOR ag 23 | MOR-DOR ag conf inactive | HTR5A ag ctr2 inactive
COc1cc(S(=O)(=O)NCc2ccncc2)c(OC)cc1Br	none
